In the array DNA melting data of Ke et al. (doi:10.1101/2024.01.08.574731):

Legend:
[1] = folding enthalpy; higher = less favourable; fluorescence melt of hairpins on a sequencing array, two-state fit; details: sodium 0.088 M
Summary of the method: (§1)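 Melting temperature and folding enthalpy were obtained by bootstrapped two-state fitting. Fits used Cy3 fluorescence of library hairpins with annealed Cy3 and quencher oligos on a sequenced MiSeq flow cell, imaged in 50 mM Na-HEPES pH 8.0, 25 mM NaCl in 2.5 °C steps up to 60 °C and normalised to pre-quench Cy3 and control constructs. Four replicates were combined by inverse-variance weighting, and fitted temperatures were raised by 9.35 °C to match UV melts.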

[2] = melting temperature; fluorescence melt of hairpins on a sequencing array, two-state fit, raised by 9.35 °C to match UV melts; details: sodium 0.088 M
Summary of the method: as §1

| Sequence | folding enthalpy [1] | Tm [2] |
| --- | --- | --- |
| GCTCGTGCGAAAGCAAGC (((..(((....)))))) | -7.01 kcal/mol | 45.5 °C |
| GCTCGTGGAAACATGAGC ((((.((....)).)))) | -37.1 kcal/mol | 54.5 °C |
| GCTCGTGGAAACATGGGC ((.(.((....)).).)) | -17.1 kcal/mol | 42.9 °C |
| GCTCGTGGAAACGCGAGC (((((.(....).))))) | -47.9 kcal/mol | 63.2 °C |
| GCTCTAGCGAAAGCTAGC (((..(((....)))))) | -5.88 kcal/mol | 38.3 °C |
| GCTCTAGGAAACTAGAGC (((((((....))))))) | -44.6 kcal/mol | 60.1 °C |
| GCTCTCGAAAGAGTAAGC ((((((....)))..))) | -22.6 kcal/mol | 39.7 °C |
| GCTCTCGGAAACAAGAGC (((((.(....).))))) | -33.6 kcal/mol | 40.2 °C |
| GCTCTGCCGAAAGGCAGC (((..(((....)))))) | -6.01 kcal/mol | 40 °C |
| GCTCTGCGAAAGCACTGC ((..(((....)))..)) | -10.7 kcal/mol | 31.6 °C |
| GCTCTGCGAAAGCCGAGC ((((.((....)).)))) | -25.2 kcal/mol | 60.1 °C |
| GCTCTGCGAAAGCCGTGC ((.(.((....)).).)) | -11.9 kcal/mol | 36.2 °C |
| GCTCTGCGAAAGCCTAGC (((..((....))..))) | -14.7 kcal/mol | 36.6 °C |
| GCTCTGCGAAAGCTAAGC (((..((....))..))) | -13.4 kcal/mol | 37.9 °C |
| GCTCTGGCGAAAGCCAGC (((..(((....)))))) | -6.82 kcal/mol | 31.5 °C |
| GCTCTTCCGAAAGGAAGC (((..(((....)))))) | -9 kcal/mol | 37.2 °C |
| GCTCTTGCGAAAGCAAGC (((..(((....)))))) | -8.63 kcal/mol | 36.2 °C |
| GCTCTTGGAAACAGGAGC ((((.((....)).)))) | -33.9 kcal/mol | 48.9 °C |
| GCTGAATCGAAAGATAGC (((..(((....)))))) | -17.3 kcal/mol | 31.9 °C |
| GCTGACGAAAGTCACAGC ((((((....)))..))) | -15.4 kcal/mol | 45.3 °C |
| GCTGACGAAAGTCCTAGC ((((((....)))..))) | -17 kcal/mol | 34.3 °C |
| GCTGAGACGAAAGTCAGC (((..(((....)))))) | -21.4 kcal/mol | 49.1 °C |
| GCTGAGCGAAAGCAAAGC (((..((....))..))) | -28.5 kcal/mol | 60.2 °C |

| Sequence | folding enthalpy [1] | Tm [2] |
| --- | --- | --- |
| GCTGAGCGAAAGCAGAGC (((..((....))..))) | -17 kcal/mol | 45.9 °C |
| GCTGAGCGAAAGCCCAGC ((((.((....)).)))) | -47.6 kcal/mol | 63.9 °C |
| GCTGAGCGAAAGCCTAGC (((..((....))..))) | -16.4 kcal/mol | 48.4 °C |
| GCTGAGCGAAAGCGCGGC ((.(.((....)).).)) | -26.3 kcal/mol | 63 °C |
| GCTGAGCGAAAGCTGAGC (((.(((....))).))) | -40.4 kcal/mol | 55 °C |
| GCTGAGCGAAAGCTTTGC ((..(((....)))..)) | -19.1 kcal/mol | 47.9 °C |
| GCTGAGGAAACTCAGC ((((((....)))))) | -37.7 kcal/mol | 63.5 °C |
| GCTGAGGGAAACCTCAGC (((((((....))))))) | -45.2 kcal/mol | 69.2 °C |
| GCTGAGGGAAACTTCGGC ((.((.(....).)).)) | -29 kcal/mol | 33.8 °C |
| GCTGATCGAAAGATAGC (((.(((....)))))) | -23.1 kcal/mol | 41.5 °C |
| GCTGCAGGAAACCGCAGC (((((.(....).))))) | -32.9 kcal/mol | 57.8 °C |
| GCTGCAGGAAACTGCGGC ((.((((....)))).)) | -41.5 kcal/mol | 61.6 °C |
| GCTGCAGGAAACTGTGGC ((..(((....)))..)) | -25.8 kcal/mol | 46.5 °C |
| GCTGCCGAAAGGCATAGC ((((((....)))..))) | -15 kcal/mol | 51.6 °C |
| GCTGCCGAAAGGCCAGC ((((((....))).))) | -24.4 kcal/mol | 61.5 °C |
| GCTGCCGAAAGGCCGAGC ((((((....)))..))) | -13.9 kcal/mol | 43.6 °C |
| GCTGCCGAAAGGCTAAGC ((((((....)))..))) | -16.8 kcal/mol | 53.8 °C |
| GCTGCCGGAAACGACAGC ((((.((....)).)))) | -45.7 kcal/mol | 55.2 °C |
| GCTGCGCGAAAGCACGGC ((.(.((....)).).)) | -26.6 kcal/mol | 59.1 °C |
| GCTGCGCGAAAGCACTGC ((.(.((....)).).)) | -24.2 kcal/mol | 53.3 °C |
| GCTGCGCGAAAGCGAAGC (((.(((....))).))) | -29.7 kcal/mol | 69.1 °C |
| GCTGCGTCGAAAGACAGC (((..(((....)))))) | -14.5 kcal/mol | 47.1 °C |
| GCTGGAACGAAAGTTAGC (((..(((....)))))) | -18.1 kcal/mol | 33.9 °C |

| Sequence | folding enthalpy [1] | Tm [2] |
| --- | --- | --- |
| GCTGGACGAAAGTCTAGC (((.(((....))).))) | -39.1 kcal/mol | 62.4 °C |
| GCTGGCACGAAAGTGAGC (((..(((....)))))) | -14.1 kcal/mol | 36.9 °C |
| GCTGGCCGAAAGGCAAGC (((.(((....))).))) | -25.5 kcal/mol | 68.9 °C |
| GCTGGCGAAAGCCGCAGC ((((((....)))..))) | -12.9 kcal/mol | 52.4 °C |
| GCTGGCGAAAGCCTTAGC ((((((....)))..))) | -15.1 kcal/mol | 44.4 °C |
| GCTGGGCGAAAGCAGAGC (((..((....))..))) | -19.8 kcal/mol | 49.5 °C |
| GCTGGGCGAAAGCCAAGC (((.(((....))).))) | -26.8 kcal/mol | 66.8 °C |
| GCTGGGCGAAAGCCACGC ((..(((....)))..)) | -15.6 kcal/mol | 48 °C |
| GCTGGGCGAAAGCCTAGC (((.(((....))).))) | -31.5 kcal/mol | 66.2 °C |
| GCTGGGCGAAAGCGCCGC ((.(.((....)).).)) | -18.2 kcal/mol | 47.4 °C |
| GCTGGGCGAAAGCGTAGC (((..((....))..))) | -22.5 kcal/mol | 52.1 °C |
| GCTGGGGGAAACCTCAGC ((((.((....)).)))) | -44.8 kcal/mol | 54.6 °C |
| GCTGGGGGAAACCTCGGC ((.(.((....)).).)) | -28.9 kcal/mol | 44.4 °C |
| GCTGTAGAAATACAGC ((((((....)))))) | -34.7 kcal/mol | 56.9 °C |
| GCTGTAGGAAACCACAGC (((((.(....).))))) | -36.3 kcal/mol | 47.5 °C |
| GCTGTCCCGAAAGGGAGC (((..(((....)))))) | -11 kcal/mol | 41.5 °C |
| GCTGTCGAAAGACCAGC ((((((....))).))) | -20.8 kcal/mol | 51.3 °C |
| GCTGTCGAAAGACCCAGC ((((((....)))..))) | -15.9 kcal/mol | 34.8 °C |
| GCTGTCGAAAGACCGAGC ((((((....)))..))) | -21 kcal/mol | 37 °C |
| GCTGTCGAAAGACCTAGC ((((((....)))..))) | -15.7 kcal/mol | 36.5 °C |
| GCTGTCGAAAGACGGAGC ((((((....)))..))) | -18.1 kcal/mol | 42.9 °C |
| GCTGTCGAAAGACTAGC ((((((....))).))) | -24.4 kcal/mol | 50.3 °C |
| GCTGTCGAAAGACTTAGC ((((((....)))..))) | -19.9 kcal/mol | 43 °C |

| Sequence | folding enthalpy [1] | Tm [2] |
| --- | --- | --- |
| GCTGTCGCGAAAGCGAGC (((..(((....)))))) | -8.75 kcal/mol | 41.8 °C |
| GCTGTCGGAAACAACAGC (((((.(....).))))) | -26.9 kcal/mol | 46 °C |
| GCTGTGCCGAAAGGCAGC (((..(((....)))))) | -10.3 kcal/mol | 48.7 °C |
| GCTGTGCGAAAGCAAAGC (((.(((....))).))) | -42.2 kcal/mol | 55.7 °C |
| GCTGTGCGAAAGCAATGC ((..(((....)))..)) | -19.1 kcal/mol | 42.8 °C |
| GCTGTGCGAAAGCACCGC ((.((((....)))).)) | -17.9 kcal/mol | 58.7 °C |
| GCTGTGCGAAAGCATGGC ((..(((....)))..)) | -22.4 kcal/mol | 59.5 °C |
| GCTGTGCGAAAGCGAAGC (((..((....))..))) | -17.9 kcal/mol | 52.6 °C |
| GCTGTGCGAAAGCGGAGC (((..((....))..))) | -22 kcal/mol | 54.9 °C |
| GCTGTGCGAAAGCTAAGC (((..((....))..))) | -21.4 kcal/mol | 53.1 °C |
| GCTGTGGAAACACAGC ((((((....)))))) | -37.4 kcal/mol | 68.7 °C |
| GCTGTGGGAAACCATAGC (((.(((....))).))) | -22.3 kcal/mol | 50 °C |
| GCTGTGGGAAACCGCAGC ((((.((....)).)))) | -44.6 kcal/mol | 60.7 °C |
| GCTGTGGGAAACCGTAGC (((..((....))..))) | -18.5 kcal/mol | 34.4 °C |
| GCTGTGGGAAACTGCAGC ((((..(....)..)))) | -20.3 kcal/mol | 48.1 °C |
| GCTGTTCGAAAGAATAGC (((.(((....))).))) | -44.9 kcal/mol | 53.2 °C |
| GCTGTTGGAAACAATGGC ((..(((....)))..)) | -27.4 kcal/mol | 39.9 °C |
| GCTTAACGAAAGTTGAGC (((.(((....))).))) | -38.9 kcal/mol | 52.4 °C |
| GCTTAACGAAAGTTTAGC (((.(((....))).))) | -30.5 kcal/mol | 46.4 °C |
| GCTTAAGGAAACTTGAGC (((.(((....))).))) | -31.5 kcal/mol | 38.9 °C |
| GCTTACCGAAAGGTCAGC (((.(((....))).))) | -27.8 kcal/mol | 50.3 °C |
| GCTTACCGAAAGGTGAGC (((.(((....))).))) | -40.5 kcal/mol | 58.6 °C |
